One assay has as its system Leishmania infantum. In words: Evaluated in vitro for antitrypanosomal activity against Leishmania infantum. It counts as functional. The note with it: read-out: ED50 (the source's name). A digest of the protocol: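 Primary mouse peritoneal macrophages, 30,000 per well on culture slides. After 24 h, L. infantum amastigotes from the spleen of an infected donor animal were added at a 10/1 infection ratio with two-fold drug dilutions. Incubation was 7 days at 37 °C in 5% CO2. Wright-stained slides were scored microscopically for % reduction of parasite load or infected macrophages, and ED50 was extrapolated.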

In the next assay the test system is MRC5. In words: Tested for cytotoxicity towards human MRC-5 cells. It counts as functional. The method, boiled down:
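MRC-5 cells were seeded at 5000 per well and washed after 24 h. Two-fold drug dilutions (32 down to 1.6) were added in RPMI + 5% FCS, with final DMSO below 0.5%. After 7 days at 37 °C in 5% CO2, MTT absorbance at 540 nm was read as % reduction versus untreated controls to give CC50.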

Assay [1] is described as follows: Tested for cytotoxicity towards mouse peritoneal macrophages (MPM). It counts as functional. The method, boiled down:
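Peritoneal macrophages were harvested 48 h after potato-starch stimulation and seeded at 30,000 per well. After 24 h they were washed and given two-fold drug dilutions (32 down to 1.6) in RPMI + 5% FCS, with final DMSO below 0.5%. Cultures ran 7 days at 37 °C in 5% CO2 alongside untreated controls.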

The next assay relates to Trypanosoma brucei. In words: Evaluated in vitro for antitrypanosomal activity against Trypanosoma brucei. It is filed as functional. The note with it: read-out: ED50 (the source's name). The method, boiled down: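 T. brucei bloodstream forms were grown in HMI-9 medium. 10,000 haemoflagellates per well were exposed to different drug concentrations for 4 days; ED50 was reported.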

For a further assay, the system named is Trypanosoma cruzi. In words: Evaluated in vitro for antitrypanosomal activity against Trypanosoma cruzi. It counts as functional. The note with it: read-out: ED50 (the source's name). A digest of the protocol: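 Mouse peritoneal macrophages were seeded at 30,000 per well. After 24 h, about 100,000 T. cruzi trypomastigotes were added per well with 2-fold drug dilutions, then held 4 days at 37 °C in 5% CO2. After methanol fixation and Giemsa staining, % reduction of total parasite load (free trypomastigotes plus intracellular amastigotes) versus untreated cultures was scored microscopically; ED50 was extrapolated.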

For a further assay, the target named is Trypanothione reductase (Trypanosoma cruzi, UniProt P28593). In words: Compound was tested for inhibition of trypanothione reductase from Trypanosoma cruzi. A digest of the protocol:
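T. cruzi trypanothione reductase assay, with trypanothione disulfide as substrate and 0.02 U TR per assay; IC50 determined over increasing compound concentrations.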

Trypanothione reductase, sequence (P28593 whole entry): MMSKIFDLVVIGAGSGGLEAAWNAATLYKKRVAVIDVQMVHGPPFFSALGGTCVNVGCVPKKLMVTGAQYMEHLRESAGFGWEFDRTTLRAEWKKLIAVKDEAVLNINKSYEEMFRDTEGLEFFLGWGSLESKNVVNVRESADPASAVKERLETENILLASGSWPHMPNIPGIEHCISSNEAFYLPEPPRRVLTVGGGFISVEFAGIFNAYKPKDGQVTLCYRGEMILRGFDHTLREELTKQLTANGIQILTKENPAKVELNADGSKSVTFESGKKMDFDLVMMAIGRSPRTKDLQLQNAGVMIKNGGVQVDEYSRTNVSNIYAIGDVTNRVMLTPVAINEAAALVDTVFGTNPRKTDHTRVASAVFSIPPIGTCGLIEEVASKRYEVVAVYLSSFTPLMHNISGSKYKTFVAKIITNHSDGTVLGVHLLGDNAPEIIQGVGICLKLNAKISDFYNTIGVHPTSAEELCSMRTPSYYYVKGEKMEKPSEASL

With `COC(=O)c1ccc([N+](=O)[O-])o1`, the EC50 in the assay with Leishmania infantum, in the assay on Trypanosoma brucei and with Trypanosoma cruzi was > 32 µM in each case. The CC50 – broadly, the concentration at which the toxic effect on the cells reaches its halfway point – in the assay with MRC5 is > 32 µM; in assay [1], 32 µM.
`CC(C)(C)OC(=O)N[C@@H](C(=O)NNC(=O)c1ccc([N+](=O)[O-])o1)c1ccccc1`: the values for the EC50 in the assay on Leishmania infantum, in the assay with Trypanosoma brucei and in the assay on Trypanosoma cruzi were 8 µM, 0.25 µM and 4 µM, respectively. Further, the 50% cytotoxic concentration (CC50) with MRC5 came out at 6 µM; in assay [1] it was 32 µM.
On to `CC1CS(=O)(=O)CCN1/N=C/c1ccc([N+](=O)[O-])o1` (centres undefined) [NIFURTIMOX], for which, in the assay with MRC5, the CC50 is > 50 µM. Besides, the EC50 with Trypanosoma cruzi is 0.4 µM.
Turning to `O=C(NNS(=O)(=O)c1cccc2ccccc12)c1ccc([N+](=O)[O-])o1`, the values for the EC50 in the assay on Leishmania infantum, in the assay on Trypanosoma brucei and in the assay on Trypanosoma cruzi were 8 µM, 1 µM and 0.8 µM, respectively. Further, the CC50 came out at 0.75 µM in the assay on MRC5 and 32 µM in assay [1].
`O=C(Cc1ccc2ccccc2c1)NNC(=O)c1ccc([N+](=O)[O-])o1`: the EC50 in the assay on Leishmania infantum came out at 8 µM; in the assay on Trypanosoma brucei, 0.59 µM; in the assay with Trypanosoma cruzi, 0.4 µM. The CC50 in the assay with MRC5 turned out to be 4 µM; in assay [1], 32 µM. Moreover, on Trypanothione reductase, the IC50 (as a rule, the concentration that gives 50% inhibition) was > 25 µM.
Take `O=C(Cc1ccccc1)NNC(=O)c1ccc([N+](=O)[O-])o1`: the EC50 is 8 µM in the assay on Leishmania infantum, 0.3 µM in the assay on Trypanosoma brucei and 1 µM in the assay on Trypanosoma cruzi. The CC50 with MRC5 is 2 µM; in assay [1], 32 µM.
For `N[C@@H](C(=O)NNC(=O)c1ccc([N+](=O)[O-])o1)c1ccccc1` the same measures were > 32 µM, 2 µM, 2 µM, 14 µM and 32 µM.
The like results for `Nc1ccc2cc(C(=O)NNC(=O)c3ccc([N+](=O)[O-])o3)ccc2c1` were, in that order, 8 µM, 0.64 µM, 4 µM, 0.77 µM and 32 µM.
`O=C(NNS(=O)(=O)c1ccc2ccccc2c1)c1ccc([N+](=O)[O-])o1`: the EC50 in the assay on Leishmania infantum is > 32 µM; in the assay on Trypanosoma brucei it was 28 µM; with Trypanosoma cruzi, > 32 µM. Besides, the cytotoxic concentration (CC50) in the assay on MRC5 is 18 µM; in assay [1], 32 µM.
`O=C(NNC(=O)c1cccc2ccccc12)c1ccc([N+](=O)[O-])o1`: the values for the EC50 in the assay with Leishmania infantum, in the assay on Trypanosoma brucei and in the assay on Trypanosoma cruzi were 8 µM, 0.4 µM and 3 µM, respectively. Further, the figures for the CC50 (with MRC5; in assay [1]) were 1 µM and 32 µM, respectively.
As to `O=C(NNC(=O)c1ccc([N+](=O)[O-])o1)c1ccc([N+](=O)[O-])o1`, the values for the EC50 in the assay with Leishmania infantum, with Trypanosoma brucei and in the assay on Trypanosoma cruzi were 8 µM, 3 µM and 3 µM, respectively. In addition, the values for the CC50 (with MRC5; in assay [1]) were 4 µM and 32 µM, respectively. For the same compound, the IC50 against Trypanothione reductase is > 50 µM.
On to `O=C(Cn1ccnc1[N+](=O)[O-])NCc1ccccc1` [BENZNIDAZOLE], for which the CC50 with MRC5 was > 50 µM. The EC50 in the assay with Trypanosoma cruzi came out at 3.13 µM.
In the case of `O=C(NNC(=O)c1ccc([N+](=O)[O-])o1)c1ccccc1`, the EC50 with Leishmania infantum was > 32 µM; in the assay on Trypanosoma brucei, 32 µM; in the assay on Trypanosoma cruzi it was 16 µM. Besides, the CC50 is 17 µM in the assay with MRC5 and 32 µM in assay [1].
Consider `NNC(=O)c1ccc([N+](=O)[O-])o1`, for which the results for the EC50 in the assay on Leishmania infantum, in the assay with Trypanosoma brucei and with Trypanosoma cruzi were > 32 µM, 5 µM and 0.5 µM, respectively. For the same compound, the CC50 in the assay on MRC5 came out at 9 µM; in assay [1] it was 32 µM. Besides, at Trypanothione reductase, the IC50 was > 50 µM.
`O=C(O)c1ccc([N+](=O)[O-])o1` [5-NITRO-2-FUROIC ACID]: the EC50 in the assay on Leishmania infantum was > 32 µM; in the assay with Trypanosoma brucei, 5 µM; in the assay with Trypanosoma cruzi, > 32 µM. In addition, the figures for the CC50 (with MRC5; in assay [1]) were > 32 µM and 32 µM, respectively.
Take `CC(C)(C)OC(=O)NNC(=O)c1ccc([N+](=O)[O-])o1`: the EC50 in the assay on Leishmania infantum was > 32 µM; in the assay on Trypanosoma brucei, 2 µM; in the assay with Trypanosoma cruzi, 1 µM. Further, the CC50 in the assay with MRC5 came out at 12 µM; in assay [1] it was 32 µM. Moreover, the IC50 against Trypanothione reductase is > 50 µM.
Turning to `O=C(NNC(=O)c1ccc([N+](=O)[O-])o1)c1ccc2ccccc2c1`, the EC50 in the assay with Leishmania infantum was found to be 8 µM; in the assay with Trypanosoma brucei it was 0.13 µM; in the assay with Trypanosoma cruzi, 4 µM. In addition, the CC50 with MRC5 is 2 µM; in assay [1], 32 µM.
For `CC(C)(C)OC(=O)Nc1ccc2cc(C(=O)NNC(=O)c3ccc([N+](=O)[O-])o3)ccc2c1`, the EC50 is 8 µM in the assay with Leishmania infantum, 0.5 µM with Trypanosoma brucei and 1 µM with Trypanosoma cruzi. For the same compound, the CC50 in the assay on MRC5 turned out to be 2 µM; in assay [1] it was 32 µM.
As to `Nc1nc(N)nc(Nc2ccc([As]3SCC(CO)S3)cc2)n1` (centres undefined) [MELARSOPROL], the EC50 in the assay with Trypanosoma brucei was 0.2 µM.
As for `O=C(NNS(=O)(=O)c1ccccc1)c1ccc([N+](=O)[O-])o1`, the EC50 was > 32 µM in the assay with Leishmania infantum, 2 µM in the assay on Trypanosoma brucei and 16 µM in the assay with Trypanosoma cruzi. Also, the CC50 in the assay on MRC5 turned out to be 4 µM; in assay [1], 32 µM.

For the origin of these results see ChEMBL document CHEMBL1136044, “Antitrypanosomal activities and cytotoxicity of 5-nitro-2-furancarbohydrazides” (Bioorg Med Chem Lett, 2002).
